According to ChEMBL document CHEMBL4622835, “A novel potent metal-binding NDM-1 inhibitor was identified by fragment virtual, SPR and NMR screening” (Bioorg Med Chem, 2020):

How the values were obtained:
Klebsiella pneumoniae = experiment: Synergistic antibacterial activity against Klebsiella pneumoniae ATCC BAA-2470 cells expressing NDM-1 incubated for 20 to 24 hrs presence of meropenem by broth dilution method (Rvb >64 ug/ml); type: functional
Summary of the method: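 Broth microdilution in Mueller-Hinton broth, final inoculum about 5 × 10^5 CFU/mL. Test compound fixed at 100 µg/mL final (from 20 mg/mL DMSO stock). Meropenem in two-fold dilutions, 64 to 0.0625 µg/mL final. Plates held 20–24 h at 37 °C. MIC is the lowest meropenem concentration with no visible growth.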

[1] = Binding affinity to recombinant bacteria NDM-1 (I31 to K268 residues)expressed in Escherichia coli BL21 (DE3) cells by SPR assay
Summary of the method: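 Tag-free NDM-1 at 50 µg/ml in pH 5.0 sodium acetate, amine-coupled to a CM7 chip (>8,000 RU). Biacore T200, 25 °C, 30 µL/min. Running buffer 10 mM Hepes pH 7.5, 150 mM NaCl, 100 µM ZnCl2, 2% DMSO (EDTA-2Na run without DMSO). Eight two-fold dilutions per compound. KD from a steady-state 1:1 fit, at least three runs.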

[2] = Inhibition of recombinant bacteria NDM-1 (I31 to K268 residues) expressed in Escherichia coli BL21 (DE3) cells incubated for 20 mins using meropenem as substrate
Summary of the method: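 NDM-1 (12 nM) preincubated with inhibitor for 20 min at room temperature, then meropenem (100 µM) added. Final buffer 50 mM hepes pH 7.24 with 2% DMSO. Absorbance read at 300 nm at 30 °C. Duplicate wells, three repeats. IC50 taken from percent loss of activity against inhibitor concentration; L-captopril as positive control.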

[3] = Inhibition of bacteria NMD-1
[4] = Binding affinity to recombinant bacteria 15N labeled His-6-tagged NDM-1 (36 to 270 residues) expressed in Escherichia coli BL21 (DE3) cells by NMR analysis
Summary of the method: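 15N-labelled NDM-1 (0.11 mM or 0.165 mM) in 50 mM HEPES, 200 mM NaCl, pH 7.5, titrated with inhibitor from DMSO stock (20 mM or 50 mM). 1H-15N HSQC spectra recorded at 800 MHz, 298 K and 293 K. NDM-1:inhibitor mole ratios ran 1:0 to 1:15. Both di-Zn and apo (EDTA-stripped) forms were used; after the apo titrations, 2 equiv Zn2+ added.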

CC(C)(C)/C(=N\Nc1cccc2cccnc12)C(=O)O.Cl showed an MIC (Klebsiella pneumoniae) of 64 µg/mL, a Kd [1] of 435 µM and an IC50 [2] greater than 500 µM.
For CC/C(=N\Nc1ccccc1)C(=O)O, the MIC (Klebsiella pneumoniae) was greater than 64 µg/mL and the Kd [1] was 191 µM.
Work on O=C([O-])CN(CCN(CC(=O)[O-])CC(=O)O)CC(=O)O.[Na+].[Na+] [EDETATE DISODIUM ANHYDROUS] yielded a Kd [1] greater than 1000 µM and an IC50 [2] of 17.2 µM.
For C/C(=N\Nc1cccnc1)C(=O)O.Cl, the MIC (Klebsiella pneumoniae) was greater than 64 µg/mL and the Kd [1] was greater than 1000 µM.
Work on CCC/C(=N\Nc1ccccc1)C(=O)O yielded an MIC (Klebsiella pneumoniae) greater than 64 µg/mL and a Kd [1] of 188 µM.
CC(C)(C)/C(=N\Nc1cccnc1)C(=O)O.Cl showed an MIC (Klebsiella pneumoniae) greater than 64 µg/mL and a Kd [1] greater than 1000 µM.
In the case of C[C@H](CS)C(=O)N1CCC[C@H]1C(=O)O [CAPTOPRIL], the Kd [1] is reported as 12 to 14.1 µM and the IC50 [2] is reported as 390 µM.
C/C(=N\Nc1cccc2ccccc12)C(=O)O gave an MIC (Klebsiella pneumoniae) greater than 64 µg/mL, a Kd [1] of 255 µM and an IC50 [2] of 389 µM.
In the case of O=c1c2ccccc2[se]n1-c1ccccc1 [EBSELEN], the IC50 [3] is reported as 0.38 µM.
O=C(O)CNC(=O)C(CS)Cc1ccccc1 (configuration not stated) [THIORPHAN] gave an IC50 [3] of 1.8 µM.
NCc1ccc(C(=O)N[C@H]2Cc3cccc(C(=O)O)c3O[B-]2(O)O)cc1 gave an IC50 [3] of 0.029 µM.
For CC/C(=N\Nc1cccc2cccnc12)C(=O)O.Cl, the MIC (Klebsiella pneumoniae) was 64 µg/mL, the Kd [1] was 275 µM and the IC50 [2] was 68.2 µM.
C/C(=N\Nc1cccc2cccnc12)C(=O)O.Cl gave an MIC (Klebsiella pneumoniae) greater than 64 µg/mL, a Kd [1] of 219 to 290 µM and an IC50 [2] of 124 µM. For the same compound, the Kd [4] was 620 µM.
CCC/C(=N\Nc1cccc2cccnc12)C(=O)O.Cl showed an MIC (Klebsiella pneumoniae) greater than 64 µg/mL, a Kd [1] of 221 µM and an IC50 [2] of 82.3 µM.
With NCCN[C@H]1CC[C@H](CC(=O)N[C@H]2Cc3cccc(C(=O)O)c3OB2O)CC1 the IC50 [3] was 0.01 µM.
Work on N[C@@H](CN[C@@H](CN[C@@H](CC(=O)O)C(=O)O)C(=O)O)C(=O)O yielded an IC50 [3] of 7 µM.
With C[C@@H](O)[C@H]1C(=O)N2C(C(=O)O)=C(S[C@@H]3CN[C@H](C(=O)N(C)C)C3)[C@H](C)[C@H]12 [MEROPENEM] the Kd [1] was 75 µM.
O=C(O)[C@@H]1CS[C@H]2CS[C@H](CS)N21 showed an IC50 [3] of 23 µM.
CCC/C(=N\Nc1cccc2ccccc12)C(=O)O showed an MIC (Klebsiella pneumoniae) of 32 µg/mL, a Kd [1] greater than 1000 µM and an IC50 [2] greater than 500 µM.
For CC/C(=N\Nc1cccnc1)C(=O)O.Cl, the MIC (Klebsiella pneumoniae) was greater than 64 µg/mL and the Kd [1] was greater than 1000 µM.
For C/C(=N\Nc1ccccc1)C(=O)O, the MIC (Klebsiella pneumoniae) was greater than 64 µg/mL and the Kd [1] was 168 µM.
In the case of CC(C)(C)/C(=N\Nc1ccccc1)C(=O)O, the MIC (Klebsiella pneumoniae) is reported as greater than 64 µg/mL and the Kd [1] is reported as 438 µM.
CC(C)(C)/C(=N\Nc1cccc2ccccc12)C(=O)O showed an MIC (Klebsiella pneumoniae) greater than 64 µg/mL, a Kd [1] of 307 µM and an IC50 [2] of 94.6 µM.
CCC/C(=N\Nc1cccnc1)C(=O)O.Cl showed an MIC (Klebsiella pneumoniae) greater than 64 µg/mL and a Kd [1] of 703 µM.
With CC/C(=N\Nc1cccc2ccccc12)C(=O)O the MIC (Klebsiella pneumoniae) was greater than 64 µg/mL, the Kd [1] was 449 µM and the IC50 [2] was 28.1 µM.
